Results: ChEMBL document CHEMBL4808182, “Discovery of the Soluble Guanylate Cyclase Activator Runcaciguat (BAY 1101042)” (J Med Chem, 2021)

What was measured:
Cytochrome P450 1A2 [1] = target: T1, Cytochrome P450 1A2 (Homo sapiens, UniProt P05177); assay: Induction of CYP1A2 in human hepatocytes at > 10000 ng/ml using phenacetin as substrate incubated for 60 mins by LC-MS/MS analysis; type: ADME, cell-based, Hepatocyte; settings: 1 h
T1 sequence (P05177 whole entry): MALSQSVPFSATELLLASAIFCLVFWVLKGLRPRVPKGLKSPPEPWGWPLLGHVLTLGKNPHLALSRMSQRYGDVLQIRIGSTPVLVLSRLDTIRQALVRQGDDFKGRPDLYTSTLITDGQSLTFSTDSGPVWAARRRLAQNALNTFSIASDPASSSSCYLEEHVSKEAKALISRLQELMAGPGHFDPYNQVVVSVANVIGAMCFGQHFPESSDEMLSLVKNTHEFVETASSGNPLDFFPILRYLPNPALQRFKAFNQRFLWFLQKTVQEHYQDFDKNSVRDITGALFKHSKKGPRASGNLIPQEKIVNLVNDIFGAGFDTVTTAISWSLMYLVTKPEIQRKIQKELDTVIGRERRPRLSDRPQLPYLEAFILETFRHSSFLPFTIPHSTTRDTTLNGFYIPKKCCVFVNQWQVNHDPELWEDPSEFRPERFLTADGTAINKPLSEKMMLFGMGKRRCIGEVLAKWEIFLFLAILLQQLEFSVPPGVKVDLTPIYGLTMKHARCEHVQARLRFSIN

Cytochrome P450 3A4 = Cytochrome P450 3A4 (Homo sapiens, UniProt P08684); assay: Induction of CYP3A4 in human hepatocytes at > 10000 ng/ml using phenacetin as substrate incubated for 60 mins by LC-MS/MS analysis; type: ADME, cell-based, Hepatocyte; settings: 1 h
[2] = target: T2, Guanylate cyclase soluble subunit alpha-1 (Rattus norvegicus) (UniProt P19686); assay: Activation of recombinant rat sGC alpha1 subunit expressed in CHO cells assessed as induction of [32P-cGMP] formation by measuring efficacy using alpha-[32P-GTP] as substrate measured after 6 mins by luminescence assay relative to control; type: cell-based; settings: filed as activator
T2 sequence (whole entry): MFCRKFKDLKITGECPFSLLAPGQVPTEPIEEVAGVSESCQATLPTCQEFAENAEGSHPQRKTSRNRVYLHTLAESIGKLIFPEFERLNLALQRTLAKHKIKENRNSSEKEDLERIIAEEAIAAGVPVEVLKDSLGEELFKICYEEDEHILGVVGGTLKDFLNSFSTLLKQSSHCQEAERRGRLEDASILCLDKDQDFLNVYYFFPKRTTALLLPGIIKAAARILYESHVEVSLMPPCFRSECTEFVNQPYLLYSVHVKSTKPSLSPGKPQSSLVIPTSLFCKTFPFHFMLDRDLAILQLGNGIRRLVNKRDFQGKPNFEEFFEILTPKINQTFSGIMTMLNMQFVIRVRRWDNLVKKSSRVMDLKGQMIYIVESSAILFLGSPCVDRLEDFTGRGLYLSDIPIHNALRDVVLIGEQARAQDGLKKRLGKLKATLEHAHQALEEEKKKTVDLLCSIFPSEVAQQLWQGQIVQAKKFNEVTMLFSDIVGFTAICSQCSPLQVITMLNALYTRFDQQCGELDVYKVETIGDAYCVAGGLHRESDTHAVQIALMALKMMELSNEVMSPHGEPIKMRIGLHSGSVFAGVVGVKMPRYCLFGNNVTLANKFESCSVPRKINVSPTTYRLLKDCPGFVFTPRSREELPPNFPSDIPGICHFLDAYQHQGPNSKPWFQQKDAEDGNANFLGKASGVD

[3] = Activation of recombinant rat sGC expressed in CHO cells by luminescence assay; type: cell-based; settings: CHO
Procedure, shortened: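 Stable CHO reporter cell line overexpressing rat sGC; cGMP formation read as luminescence. EC50 from concentration–response. MEC taken as lowest concentration giving at least threefold increase in basal luminescence.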

[4] = target: T2, Guanylate cyclase soluble subunit alpha-1 (Rattus norvegicus); assay: Activation of recombinant rat sGC alpha1 subunit expressed in CHO cells assessed as induction of [32P-cGMP] formation using alpha-[32P-GTP] as substrate measured after 6 mins by luminescence assay; type: cell-based; settings: filed as activator
[5] = Clearance in Wistar rat at 0.3 mg/kg, iv measured up to 24 hrs by LC-MS analysis; type: ADME, organism-based; settings: in vivo
Procedure, shortened: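 Rats dosed iv at 0.3 mg/kg; blood clearance determined.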

[6] = Plasma clearance in iv dosed cynomolgus monkey measured up to 24 hrs by LC-MS analysis; type: ADME, organism-based, Macaca fascicularis
[7] = Plasma clearance in iv dosed Beagle dog measured up to 24 hrs by LC-MS analysis; type: ADME, organism-based, Canis lupus familiaris
[8] = Half life in iv dosed Beagle dog measured up to 24 hrs by LC-MS analysis; type: ADME, organism-based, Canis lupus familiaris; settings: in vivo
Cytochrome P450 1A2 [9] = target: T1, Cytochrome P450 1A2; assay: Induction of CYP1A2 in human hepatocytes at > 123 ng/ml using phenacetin as substrate incubated for 60 mins by LC-MS/MS analysis; type: ADME, cell-based, Hepatocyte; settings: 1 h
[10] = Induction of CYP3A4 in human hepatocytes using phenacetin as substrate incubated for 60 mins by LC-MS/MS analysis; settings: 1 h
[11] = Volume of distribution at steady state in iv dosed Beagle dog measured up to 24 hrs by LC-MS analysis; type: ADME, organism-based, Canis lupus familiaris; settings: in vivo, read-out: Vdss
Procedure, shortened: (§1)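 Three animals per species and strain received an intravenous dose. Steady-state volume of distribution (L/kg) was derived from the blood concentration–time profile, alongside blood clearance and terminal half-life.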

[12] = Volume of distribution at steady state in iv dosed Wistar rat measured up to 24 hrs by LC-MS analysis; type: ADME, organism-based; settings: in vivo, read-out: Vdss; procedure, shortened: as §1
[13] = Oral bioavailability in Wistar rat measured up to 24 hrs by LC-MS analysis; type: ADME, organism-based; settings: in vivo
[14] = Oral bioavailability in cynomolgus monkey measured up to 24 hrs by LC-MS analysis; type: ADME, organism-based, Macaca fascicularis; settings: in vivo
[15] = Half life in iv dosed cynomolgus monkey measured up to 24 hrs by LC-MS analysis; type: ADME, organism-based, Macaca fascicularis; settings: in vivo
[16] = Half life in iv dosed Wistar rat measured up to 24 hrs by LC-MS analysis; type: ADME, organism-based; settings: in vivo
[17] = Oral bioavailability in Beagle dog measured up to 24 hrs by LC-MS analysis; type: ADME, organism-based, Canis lupus familiaris; settings: in vivo
[18] = Volume of distribution at steady state in iv dosed cynomolgus monkey measured up to 24 hrs by LC-MS analysis; type: ADME, organism-based, Macaca fascicularis; settings: in vivo, read-out: Vdss; procedure, shortened: as §1

Chain of Cytochrome P450 3A4 (P08684 whole entry): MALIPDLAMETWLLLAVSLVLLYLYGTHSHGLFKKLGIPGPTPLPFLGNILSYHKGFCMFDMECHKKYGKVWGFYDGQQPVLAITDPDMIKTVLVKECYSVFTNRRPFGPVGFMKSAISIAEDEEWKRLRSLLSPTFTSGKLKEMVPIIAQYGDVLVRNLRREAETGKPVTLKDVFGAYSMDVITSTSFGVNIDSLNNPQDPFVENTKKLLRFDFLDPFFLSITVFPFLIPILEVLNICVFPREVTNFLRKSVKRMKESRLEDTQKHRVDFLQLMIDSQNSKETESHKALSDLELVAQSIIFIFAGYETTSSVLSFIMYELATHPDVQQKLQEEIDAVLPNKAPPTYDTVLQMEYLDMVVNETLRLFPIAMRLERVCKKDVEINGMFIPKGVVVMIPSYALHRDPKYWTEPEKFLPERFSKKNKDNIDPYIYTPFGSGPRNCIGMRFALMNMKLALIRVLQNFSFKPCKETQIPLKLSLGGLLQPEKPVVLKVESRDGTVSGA

## Cc1c(CCC(=O)O)cccc1NC(=O)[C@H](c1ccc(CN2N=C(c3ccccc3)OCC2=O)cc1)C1CCCC1
Cytochrome P450 1A2 [1]
  Activity: Not Active
Cytochrome P450 3A4
  Activity: Not Active
[2]
  Efficacy: 110%
[3]
  EC50: 0.027 µM
[4]
  MEC: 3 nM

## O=C(O)CCc1cccc(NC(=O)[C@H](c2ccc(CN3N=C(c4ccccc4)OCC3=O)cc2)C2CCCC2)c1
[5]
  clearance: 64.2 mL/min/kg
Cytochrome P450 1A2 [1]
  Activity: Not Active
[6]
  clearance: 14.3 mL/min/kg
Cytochrome P450 3A4
  Activity: Not Active
[7]
  clearance: 2.67 mL/min/kg
[4]
  MEC: 10 nM

## C[C@H]([C@H](C(=O)Nc1cc(C[C@H](C)C(=O)O)ccc1Cl)c1ccc(Cl)cc1)C(F)(F)F
[5]
  clearance: 2.83 mL/min/kg
[6]
  clearance: 0.833 mL/min/kg
[8]
  half-life: 9.3 h
Cytochrome P450 1A2 [9]
  Activity: Not Active
[7]
  clearance: 6.33 mL/min/kg
[10]
  Activity: 266 nM
[2]
  Efficacy: 63%
[11]
  Vd: 2.1 L/kg
[12]
  Vd: 2 L/kg
[13]
  bioavailability: 100%
[3]
  EC50: 0.043 µM
[14]
  bioavailability: 100%
[15]
  half-life: 8.3 h
[16]
  half-life: 13 h
[17]
  bioavailability: 78%
[4]
  MEC: 10 nM
[18]
  Vd: 0.55 L/kg
